Values after ≈ are worked out from the molar mass of the structure shown. Active and inactive are the calls of the source. No cut-off for these calls is given here.
Columns and labels:
[1] = molecular target: T1, Transient receptor potential cation channel subfamily V member 1 (Rattus norvegicus, UniProt O35433); experiment: Inhibition of rat TRPV1 expressed in CHO cells assessed as capsaicin-induced Ca2+ influx; type: cell-based
[2] = Solubility in 0.01N HCl; type: physicochemical
Outline: (§1)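 Thermodynamic solubility determined in a high-throughput automated format; media 0.01 N HCl, PBS and simulated intestinal fluid.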

[3] = molecular target: T1, Transient receptor potential cation channel subfamily V member 1; experiment: Inhibition of rat TRPV1 expressed in CHO cells assessed as acid-induced Ca2+ influx; type: cell-based
[4] = Solubility in SIF; type: physicochemical; outline: as §1
[5] = Oral bioavailability in Sprague-Dawley rat at 5 mg/kg; type: ADME, organism-based; conditions: in vivo
Outline: (§2)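 Fasted male Sprague-Dawley rats given 5 mg/kg orally as a suspension in 5% Tween 80/Oraplus; plasma sampled up to 8 h.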

[6] = AUC (0 to infinity) in Sprague-Dawley rat at 1 mg/kg, iv up to 6 hrs; type: ADME, organism-based; set-up: time infinity, dose 1 mg/kg, route intravenous; conditions: plasma
[7] = Half life in Sprague-Dawley rat at 1 mg/kg, iv; type: ADME, organism-based; set-up: dose 1 mg/kg, route intravenous; conditions: in vivo
[8] = Clearance in Sprague-Dawley rat at 1 mg/kg, iv up to 6 hrs; type: ADME, organism-based; set-up: dose 1 mg/kg, route intravenous; conditions: in vivo
[9] = AUC (0-inf) in Sprague-Dawley rat at 5 mg/kg, po up to 8 hrs; type: ADME, organism-based; set-up: time infinity, dose 5 mg/kg, route oral; conditions: plasma; outline: as §2
[10] = Solubility in PBS; type: physicochemical; outline: as §1
[11] = Volume of distribution in Sprague-Dawley rat at 1 mg/kg, iv up to 6 hrs; type: ADME, organism-based; set-up: dose 1 mg/kg, route intravenous; conditions: in vivo, read-out: Vss
Rattus norvegicus [12] = experiment: Inhibition of capsaicin-induced flinching in rat at 10 mg/kg, po up to 8 hrs; type: functional, organism-based; set-up: dose 10 mg/kg
Outline: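 Rats given 10 mg/kg orally; capsaicin-induced flinching challenged at intervals up to 8 h after dosing.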

[13] = Clearance in dog at 1 mg/kg, iv; type: ADME, organism-based, Canis lupus familiaris; set-up: dose 1 mg/kg, route intravenous; conditions: in vivo
Outline: (§3)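 Fed male animals given 1 mg/kg intravenously in 80% PEG-400/H₂O.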

Rattus norvegicus [14] = experiment: Suppression of capsaicin-evoked paw flinching in orally dosed rat; type: functional; conditions: po
[15] = Oral bioavailability in dog at 3 mg/kg; type: ADME, organism-based, Canis lupus familiaris; conditions: in vivo
Outline: (§4)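 Fasted male animals dosed orally at 3 mg/kg, vehicle 10% Pluronic F108 in either Oraplus or H₂O.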

Rattus norvegicus [16] = organism: Rattus norvegicus; experiment: Plasma concentration in rat model of CFA-induced inflammation; type: ADME, organism-based; conditions: in vivo
Outline: (§5)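 Complete Freund's adjuvant injected to induce inflammatory thermal hyperalgesia in rats; oral dose-response, minimum effective dose determined, with corresponding plasma level measured.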

[17] = Volume of distribution at steady state in Sprague-Dawley rat at 1 mg/kg, iv after 72 hrs; type: ADME, organism-based; set-up: dose 1 mg/kg, route intravenous; conditions: in vivo, read-out: Vss
[18] = Oral bioavailability in monkey at 3 mg/kg; type: ADME, organism-based, Macaca mulatta; conditions: rhesus monkey, in vivo; outline: as §4
[19] = Half life in Sprague-Dawley rat at 1 mg/kg, iv after 72 hrs; type: ADME, organism-based; set-up: dose 1 mg/kg, route intravenous; conditions: in vivo
[20] = Half life in dog at 1 mg/kg, iv; type: ADME, organism-based, Canis lupus familiaris; set-up: dose 1 mg/kg, route intravenous; conditions: in vivo; outline: as §3
Rattus norvegicus [21] = organism: Rattus norvegicus; experiment: Reduction of thermal hyperalgesia in rat model of CFA-induced inflammation in assessed as minimum effective dose; type: functional; conditions: read-out: MED; outline: as §5
[22] = Volume of distribution at steady state in dog at 1 mg/kg, iv; type: ADME, organism-based, Canis lupus familiaris; set-up: dose 1 mg/kg, route intravenous; conditions: in vivo, read-out: Vss; outline: as §3
[23] = Half life in monkey at 1 mg/kg, iv; type: ADME, organism-based, Macaca mulatta; set-up: dose 1 mg/kg, route intravenous; conditions: rhesus monkey, in vivo; outline: as §3
[24] = Clearance in monkey at 1 mg/kg, iv; type: ADME, organism-based, Macaca mulatta; set-up: dose 1 mg/kg, route intravenous; conditions: rhesus monkey, in vivo; outline: as §3
Rattus norvegicus [25] = organism: Rattus norvegicus; experiment: Plasma concentration in rat with capsaicin-evoked paw flinching; type: ADME, organism-based; conditions: in vivo
[26] = Volume of distribution at steady state in monkey at 1 mg/kg, iv; type: ADME, organism-based, Macaca mulatta; set-up: dose 1 mg/kg, route intravenous; conditions: rhesus monkey, in vivo, read-out: Vss; outline: as §3
[27] = Clearance in Sprague-Dawley rat at 1 mg/kg, iv after 72 hrs; type: ADME, organism-based; set-up: dose 1 mg/kg, route intravenous; conditions: in vivo
[28] = AUC (0 to infinity) in Sprague-Dawley rat at 3 mg/kg, po up to 8 hrs; type: ADME, organism-based; set-up: time infinity, dose 3 mg/kg, route oral; conditions: plasma
Outline: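 Fasted male Sprague-Dawley rats were given a single oral dose of 3 mg/kg as a suspension in 5% Tween 80/Oraplus. Plasma was sampled for up to 8 h, and AUC0-∞ was reported in ng·h/mL.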

T1 sequence (O35433 whole entry): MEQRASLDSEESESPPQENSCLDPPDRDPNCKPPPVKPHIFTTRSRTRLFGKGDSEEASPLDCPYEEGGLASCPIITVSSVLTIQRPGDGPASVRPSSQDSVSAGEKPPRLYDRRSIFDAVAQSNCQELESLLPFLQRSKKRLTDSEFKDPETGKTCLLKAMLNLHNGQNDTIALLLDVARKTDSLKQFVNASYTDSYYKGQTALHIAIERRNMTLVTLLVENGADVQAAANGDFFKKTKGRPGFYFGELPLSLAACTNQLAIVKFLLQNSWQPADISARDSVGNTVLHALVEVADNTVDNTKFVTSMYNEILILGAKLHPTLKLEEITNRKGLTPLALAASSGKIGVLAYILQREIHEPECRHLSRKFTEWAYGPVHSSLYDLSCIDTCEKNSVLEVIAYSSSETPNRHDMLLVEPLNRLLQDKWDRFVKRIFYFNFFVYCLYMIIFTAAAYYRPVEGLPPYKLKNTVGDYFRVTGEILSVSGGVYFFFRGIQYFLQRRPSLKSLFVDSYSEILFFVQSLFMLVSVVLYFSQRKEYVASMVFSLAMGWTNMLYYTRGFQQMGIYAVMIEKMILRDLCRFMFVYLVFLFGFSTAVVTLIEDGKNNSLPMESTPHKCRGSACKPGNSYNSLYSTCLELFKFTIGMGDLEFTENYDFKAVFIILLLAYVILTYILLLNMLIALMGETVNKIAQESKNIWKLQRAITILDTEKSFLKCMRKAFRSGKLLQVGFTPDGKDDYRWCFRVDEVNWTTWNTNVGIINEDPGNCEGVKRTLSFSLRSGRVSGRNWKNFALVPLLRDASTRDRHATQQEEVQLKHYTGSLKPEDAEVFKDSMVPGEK

CC(=O)Nc1nc2c(Oc3cc(N4CCN(C(C)(C)C)CC4)ncn3)cccc2s1
IC50 [1]: 1500 nM
solubility [2]: ≥ 200 µg/mL
IC50 [3]: > 4000 nM

CC(=O)Nc1nc2c(Oc3cc(N4CCN(CCc5ccccc5)CC4)ncn3)cccc2s1
solubility [2]: ≥ 200 µg/mL

CC(=O)Nc1nc2c(Oc3cc(N4CCN(C(C)c5ccc(F)cc5)CC4)ncn3)cccc2s1 (centres undefined)
solubility [4]: 34 µg/mL (≈ 69 µM)
bioavailability [5]: 35%
AUC(0-inf) [6]: 1000 ng·h/mL
half-life [7]: 144 min
solubility [2]: ≥ 200 µg/mL
clearance [8]: 18.3 mL/min/kg
AUC(0-inf) [9]: 1800 ng·h/mL
solubility [10]: 5 µg/mL (≈ 10.2 µM)
Vd [11]: 2.9 L/kg

CC(=O)Nc1nc2c(Oc3cc(N4CCN([C@H](C)c5ccc(F)cc5)CC4)ncn3)cccc2s1
Activity (Rattus norvegicus [12]): Active
clearance [13]: 40 mL/min/kg
ED50 (Rattus norvegicus [14]): 1.9 mg/kg
solubility [4]: 64 µg/mL (≈ 130 µM)
bioavailability [5]: 51%
AUC(0-inf) [6]: 1200 ng·h/mL
half-life [7]: 162 min
solubility [2]: ≥ 200 µg/mL
clearance [8]: 13.3 mL/min/kg
bioavailability [15]: 83%
AUC(0-inf) [9]: 3100 ng·h/mL
Cp (Rattus norvegicus [16]): 70 ng/mL
Vd [17]: 2.6 L/kg
bioavailability [18]: 12%
half-life [19]: 228 min
half-life [20]: 162 min
minimal effective dose (Rattus norvegicus [21]): 1 mg/kg
Vd [22]: 4 L/kg
half-life [23]: 192 min
clearance [24]: 6.67 mL/min/kg
Cp (Rattus norvegicus [25]): 128 ng/mL
solubility [10]: 7 µg/mL (≈ 14.2 µM)
Vd [26]: 0.9 L/kg
clearance [27]: 13.8 mL/min/kg
Vd [11]: 2.8 L/kg

CC(=O)Nc1nc2c(Oc3cc(C4CCC(C(F)(F)F)CC4)ncn3)cccc2s1 (centres undefined)
IC50 [1]: 350 nM
solubility [2]: 5 µg/mL (≈ 11.5 µM)
IC50 [3]: 10 nM

CC(=O)Nc1nc2c(Oc3cc(N4CCN(c5ccccc5)CC4)ncn3)cccc2s1
solubility [2]: 1.5 µg/mL (≈ 3.36 µM)
clearance [8]: 16.7 mL/min/kg

CC(=O)Nc1nc2c(Oc3cc(N4CCN(C(c5ccccc5)c5ccccc5)CC4)ncn3)cccc2s1
solubility [2]: 46 µg/mL (≈ 85.7 µM)

CC(=O)Nc1nc2c(Oc3cc(N4CCN(Cc5ccccc5)CC4)ncn3)cccc2s1
solubility [2]: ≥ 200 µg/mL

CC(=O)Nc1nc2c(Oc3cc(N4CCN(C(C)(C)c5ccccc5)CC4)ncn3)cccc2s1
solubility [2]: ≥ 200 µg/mL

CC(=O)Nc1nc2c(Oc3cc(N4CCOCC4)ncn3)cccc2s1
IC50 [1]: > 4000 nM
solubility [2]: 32 µg/mL (≈ 86.2 µM)
IC50 [3]: > 4000 nM

CC(=O)Nc1nc2c(Oc3cc(N4CCN(C(C)C)CC4)ncn3)cccc2s1
solubility [2]: ≥ 200 µg/mL

CC(=O)Nc1nc2c(Oc3cc(N4CCN(C(C)c5ccc(C(F)(F)F)cc5)CC4)ncn3)cccc2s1 (centres undefined)
IC50 [1]: 5 nM
solubility [4]: 121 µg/mL (≈ 223 µM)
bioavailability [5]: 3%
AUC(0-inf) [6]: 720 ng·h/mL
half-life [7]: 162 min
solubility [2]: ≥ 200 µg/mL
clearance [8]: 23.3 mL/min/kg
AUC(0-inf) [9]: 120 ng·h/mL
IC50 [3]: 1.8 nM
solubility [10]: 5 µg/mL (≈ 9.22 µM)
Vd [11]: 4.5 L/kg

CC(=O)Nc1nc2c(Oc3cc(N4CCN([C@@H](C)c5ccc(F)cc5)CC4)ncn3)cccc2s1
solubility [4]: 121 µg/mL (≈ 246 µM)
bioavailability [5]: 93%
AUC(0-inf) [6]: 550 ng·h/mL
half-life [7]: 150 min
solubility [2]: ≥ 200 µg/mL
clearance [8]: 30 mL/min/kg
AUC(0-inf) [9]: 2550 ng·h/mL
solubility [10]: 31 µg/mL (≈ 62.9 µM)
Vd [11]: 5.7 L/kg

CC(=O)Nc1nc2c(Oc3cc(-c4ccc(C(F)(F)F)cc4)ncn3)cccc2s1 [AMG-517]
bioavailability [5]: 32%
solubility [2]: < 1 µg/mL
solubility [10]: < 1 µg/mL
Vd [11]: 1.6 L/kg
AUC(0-inf) [28]: 12500 ng·h/mL

CC(=O)Nc1nc2c(Oc3cc(N4CCC(C(F)(F)F)CC4)ncn3)cccc2s1
IC50 [1]: 330 nM
solubility [2]: 9 µg/mL (≈ 20.6 µM)
IC50 [3]: 19 nM

CC(=O)Nc1nc2c(Oc3cc(N4CCN(C(C)c5cccc(F)c5)CC4)ncn3)cccc2s1 (centres undefined)
solubility [2]: ≥ 200 µg/mL
clearance [8]: 53.3 mL/min/kg

CC(=O)Nc1nc2c(Oc3cc(N4CCN(C(C)c5ccccc5)CC4)ncn3)cccc2s1 (centres undefined)
solubility [2]: ≥ 200 µg/mL
clearance [8]: 65 mL/min/kg

CC(=O)Nc1nc2c(Oc3cc(N4CCN(C(C)c5ccccc5F)CC4)ncn3)cccc2s1 (centres undefined)
solubility [2]: ≥ 200 µg/mL
clearance [8]: 50 mL/min/kg

CC(=O)Nc1nc2c(Oc3cc(C4=CCC(C(F)(F)F)CC4)ncn3)cccc2s1 (centres undefined)
IC50 [1]: 27 nM
solubility [2]: 13 µg/mL (≈ 29.9 µM)
IC50 [3]: 2.4 nM

CC(=O)Nc1nc2c(Oc3cc(N4CCN(CC(F)(F)F)CC4)ncn3)cccc2s1
IC50 [1]: 380 nM
solubility [2]: ≥ 200 µg/mL
IC50 [3]: 120 nM

COc1ccc(C(C)N2CCN(c3cc(Oc4cccc5sc(NC(C)=O)nc45)ncn3)CC2)cc1 (centres undefined)
solubility [2]: ≥ 200 µg/mL

CC(=O)Nc1nc2c(Oc3cc(N4CCN(CC(C)(C)C)CC4)ncn3)cccc2s1
IC50 [1]: 3 nM
solubility [2]: ≥ 200 µg/mL
clearance [8]: 25 mL/min/kg
IC50 [3]: 5 nM

CCC(c1ccccc1)N1CCN(c2cc(Oc3cccc4sc(NC(C)=O)nc34)ncn2)CC1 (centres undefined)
solubility [2]: ≥ 200 µg/mL

CC(=O)Nc1nc2c(Oc3cc(N4CCNCC4)ncn3)cccc2s1
IC50 [1]: > 4000 nM
solubility [2]: 173 µg/mL (≈ 467 µM)
IC50 [3]: > 4000 nM

Reference: ChEMBL document CHEMBL1145460, “Novel vanilloid receptor-1 antagonists: 3. The identification of a second-generation clinical candidate with improved physicochemical and pharmacokinetic properties” (J Med Chem, 2007)
